# Assay results collected from several papers.
# Compare with care: the assays were run in different laboratories.
# Target: 5'-AMP-activated protein kinase catalytic subunit alpha-1 (PRKAA1, Homo sapiens, UniProt Q13131)
Structure (SMILES),assay,system,conditions,measurement,value
C=CC(=O)Nc1cc(Nc2nccc(Nc3cc(Cl)c(F)cc3C(C)(C)O)n2)c(OC)cc1N1CC[C@@H](N(C)C)C1,"enzyme activity, inhibitor",,1 µM,inhibition,-6%
CN1CC(Oc2cnc(C#N)cc2-c2ccn3nc(NC(=O)C4CC4)cc3c2)C1,"enzyme activity, inhibitor",,1 µM,inhibition,5%
Nc1cnc(N2CCc3cc(S(=O)(=O)Nc4c(F)cc(Cl)cc4F)cc(N4CCCC4=O)c32)nc1,"cell-free assay, competition with immobilised ligand",,1 µM,remaining binding,100%
Nc1ncnc2occ(-c3ccc(NC(=O)Nc4cc(C(F)(F)F)ccc4F)cc3)c12,cell-free assay,,20 µM,remaining signal,5.3%
CC(C)(C)c1nc(-c2cccc(NS(=O)(=O)c3c(F)cccc3F)c2F)c(-c2ccnc(N)n2)s1,"enzyme activity, inhibitor, radiometric",,1 µM,remaining activity,49%
Cc1ccc(C(=O)Nc2ccc(CN3CCN(C)CC3)c(C(F)(F)F)c2)cc1C#Cc1cnc2cccnn12,enzyme activity,,23.5 nM,remaining activity,73%
CC(C)(C)c1nc2c(s1)c1nc(N)ncc1c1ccc(NS(=O)(=O)c3c(F)cccc3F)c(F)c12,"enzyme activity, inhibitor, radiometric",,1 µM,remaining activity,81%
CCc1ccccc1C(=O)Nc1n[nH]c2c(C)c(F)c(C3C(C#N)=C(C)N(C)C(C)=C3C#N)cc12,"cell-free assay, competition with immobilised ligand",,1 µM,remaining binding,7.5%
CCCCNc1ncc2c(-c3ccc(F)cc3)nn(C[C@H]3CC[C@H](N)CC3)c2n1,"target engagement in cells, inhibitor, chemoproteomics",,20 mM,inhibition,22.8%
O=C(Nc1cccnn1)N1CC(C/C=C/c2cncc(Oc3ccc(C(F)(F)F)cn3)n2)C1,"cell-free assay, competition with immobilised ligand",,1 µM,remaining binding,100%
FC(F)(F)Oc1cccc(-c2cnc3ccc(-c4ccncc4)nn23)c1,"enzyme activity, inhibitor, radiometric",,1 µM,activity vs control,81%
COc1cccc2c(NCc3ccccc3)nc(-n3c(N)nc4ccccc43)nc12,"target engagement in cells, inhibitor, chemoproteomics",,20 mM,inhibition,8.3%
CCN1CCN(Cc2ccc(NC(=O)c3ccc(C)c(Oc4ccnc5[nH]ccc45)c3)cc2C(F)(F)F)CC1,"target engagement in cells, inhibitor, chemoproteomics",Huh-7,1 µM,inhibition,-32.8%
Cc1ncc([N+](=O)[O-])n1C(=NO)c1ccccc1C(F)(F)F,"enzyme activity, inhibitor",,10 µM,inhibition,7.33%
